Screens (PubChem BioAssay)
ABHD5 PLIN5 PPI: ABHD5-PLIN5 interaction inhibitors, primary screen, cell lysate, split luciferase complementation, luminescence | Perilipin-5 (Homo sapiens) + 1-acylglycerol-3-phosphate O-acyltransferase ABHD5 (Homo … | Split G. princeps luciferase complementation, 4 h | inhibition, % at 4 µM | hit rate 0.78% among 360,000 | AID 602281, 2012;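 active means inhibition above the mean inhibition across every tested compound plus 3 SD, cut at about 22% in these data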;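 further: 0% = DMSO only wells and the 100% control is not disclosed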
GRK2 inh: compounds blocking aptamer binding on GRK2 – biochemical, human GRK2, bead flow cytometry, HTS, primary screen | Beta-adrenergic receptor kinase 1 (Homo sapiens), P25098 | FAM-aptamer displacement from GRK2 | inhibition of aptamer binding, % at 10 µM | hit rate 0.59% among 330,000;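 active means inhibition of aptamer binding above 40%, roughly 3 SD of noise, on plates passing a quality check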;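 further: median bead fluorescence of bound FAM aptamer so fluorescent compounds give negative values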
NadD inh: inhibitors of S. aureus NadD, primary screen, biochemical, colorimetric, uHTS | Nicotinate-nucleotide adenylyltransferase NadD (Staphylococcus aureus N315) | purified NadD enzyme, colorimetric absorbance read-out | hit rate 0.78% among 360,000 | inhibition, % at 20 µM; in the data active means inhibition above about 26%
Beta2AR agonist: beta2AR agonists driving receptor internalization, primary screen, cell-based, FAP fluorogen, flow cytometry; hit rate 0.43% among 340,000; response, % (no concentration beside the values); Am2.2-beta2AR cells; AID 504454, 2011;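 active means response above a set limit, near 3 SD of response in nonfluorescent compounds, cut at about 42% in these data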
SENP1 inh: human SENP1 catalytic domain inhibitors, primary screen, biochemical, FRET, uHTS | Sentrin-specific protease 1 (Homo sapiens), Q9P0U3 | recombinant SENP1 catalytic domain, CyPet-SUMO1-YPet FRET cleavage | inhibition, % at 10 µM | hit rate 0.21% among 360,000 | AID 624204, 2012;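 active means inhibition at least 30% at 10 µM, raw YFP signal under a set limit, fluorescence ratio 0.5 to 1.5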;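 further: 0% = enzyme with DMSO and 100% = no enzyme wells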
Target sequence (Q9P0U3 419-644 limits assumed): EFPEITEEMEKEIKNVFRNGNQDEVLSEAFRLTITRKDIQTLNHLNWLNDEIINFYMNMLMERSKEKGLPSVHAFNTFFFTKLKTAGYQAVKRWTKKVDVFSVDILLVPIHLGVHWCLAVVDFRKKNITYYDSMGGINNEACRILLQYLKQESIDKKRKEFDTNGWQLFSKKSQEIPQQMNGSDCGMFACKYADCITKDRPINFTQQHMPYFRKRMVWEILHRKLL
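material = recombinant human SENP1 catalytic domain, His6-tagged | quantity = 20 pM enzyme | reagent = 25 nM SUMO1 FRET substrate | compound dosing = 10 µM single point, 0.5% DMSO | timing = 50 min enzyme reaction, room temperature, light-protected | detection = FRET, CFP and YFP emission | control set = no-enzyme low, enzyme-DMSO high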
GRK2 CP1: GRK2 aptamer-displacing inhibitors, retest, confirmation, biochemical, cherry pick 1, bead flow cytometry; shares compounds with GRK2 inh; bead-bound GRK2, FAM-aptamer displacement; aptamer displacement, % at 10 µM; hit rate 4% among 2,000; AID 504451, 2011;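 active means aptamer displacement above 40%, near three times the noise of non-fluorescent compounds, on plates passing quality checks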;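 further: negative values mostly reflect intrinsic compound fluorescence rather than true enhancement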
Aptamer quench: quenches fluorescent RNA aptamer, GRK2 hit artifact. shares compounds with GRK2 inh. Fluorescent RNA aptamer beads, quenching, flow cytometry; hits give high values. fluorescence change (kMESF span), kMESF (no concentration beside the values). 110 tested, under 10 active. AID 504521;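 active means compounds whose bead fluorescence drops by more than 37 kMESF across the dose range, marking them as dye quenchers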
FAM quench CP1: quenches fluorescent RNA aptamer, GRK2 hit artifact | Carboxyfluorescein RNA aptamer on beads, flow cytometry quenching; hits give low values | 2,000 tested, under 10 active | fluorescence response (% of DMSO), % at 10 µM | shares compounds with GRK2 inh;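 active means compounds that quench the bead-bound fluorescent RNA probe, cutting fluorescence to under half of the solvent control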;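 further: counterscreen run without GRK2 so only probe quenching by compound is measured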
Starred values were filed as active, the others as inactive; x = no result shown. In the library only some 2.5% were active in any assay of this set; here they are far more common.

SMILES	ABHD5 PLIN5 PPI	GRK2 inh	NadD inh	Beta2AR agonist	SENP1 inh	GRK2 CP1	FAM quench CP1	others
O=C(OCC(=O)N1CCN(S(=O)(=O)c2ccc(Cl)cc2)CC1)C1CC1	6	1	-4	2	0	x	x
O=C(Nc1cccc(Cl)c1)N1CCN(C2c3ccccc3-c3ccccc32)CC1	-1	1	8	0	3	x	x
CSCc1cc(N(C)C)nc(SCc2ccc(Cl)c(Cl)c2)n1	1	76*	19	-10	-8	1	55
COc1ccc(Cl)cc1C(=O)NNC(=O)CNC(=O)c1ccco1	-1	0	0	-6	1	x	x
CCCCN(C(=O)CSc1nnc(-c2ccc(OC)cc2)n1CC)c1c(N)n(Cc2ccccc2)c(=O)[nH]c1=O	-6	88*	2	3	-1	-1	100
CCc1nc2ccc(C(=O)N3CCCC(C(N)=O)C3)cn2c1N(C=O)CC (centres undefined)	-7	x	1	x	0	x	x
Cc1ccc2nc(SCC(=O)Nc3cccc(F)c3)nc(=O)n2c1	-8	100*	-3	-6	3	1	99
O=C(COC(=O)/C=C/c1ccc(C(F)(F)F)cc1)NC(=O)NCc1ccco1	8	3	-2	3	-1	x	x
NNc1nc(-c2ccccc2Cl)c2cc(Br)ccc2n1	9	x	10	4	-10	x	x
Cc1cc(OCC(=O)Nn2cnnc2)ccc1Br	10	71*	2	29	1	6	98
CC(C)(C)OC(=O)C[C@H]1C/C=C\C[C@H](CC(=O)N[C@H](CO)Cc2ccccc2)C(=O)N2CCC[C@H]2COC1=O	-2	1	0	-1	2	x	x
CCOC(=O)c1cc(CN2CCOCC2)oc1-c1ccccc1	6	69*	2	-8	-1	2	95
CC(C)C1=CC(=Nc2ccc(S(N)(=O)=O)cc2)C=C(C(C)C)C1=O	-3	0	0	0	1	x	x
CSc1ncccc1C(=O)NNc1cc(Cl)ccc1Cl	-4	0	-2	-2	-2	x	x
COc1ccc(Cl)cc1N/C(N)=N/c1nc(C)cc(=O)[nH]1	4	0	-3	-11	2	x	x
NNC(=O)c1[nH]c2ccc([N+](=O)[O-])cc2c1-c1ccccc1	-10	1	4	4	0	x	x
C=CCNC(=O)/C(=C/c1cccc([N+](=O)[O-])c1)NC(=O)c1ccccc1	1	46*	3	-5	0	0	97
O=C(Nc1ccc(F)cc1F)c1noc2c1CCC2	1	59*	7	-11	-3	13	102
Cc1ccccc1-n1ccnc1SCC(=O)NC1CCCC1	-8	49*	3	-7	2	2	100
COC(=O)c1ccc(S(=O)(=O)NCc2ccco2)o1	-2	47*	2	-2	1	0	102
O=C(N/N=C/c1ccc(OC(=O)c2ccccc2Cl)cc1)c1ccccn1	-2	1	2	1	1	x	x
Cc1[nH]c(=O)[nH]c(=O)c1S(=O)(=O)Nc1ccc(F)c(Cl)c1	4	47*	-1	-3	1	-3	125
